ChEMBL document CHEMBL5338796, “Discovery of a Selective and Orally Bioavailable FGFR2 Degrader for Treating Gastric Cancer” (J Med Chem, 2023)
Activity calls are given as the source filed them. The rule behind the calls is not given here.

Legend:
SNU-16 [1] = assay: Antitumor activity against human SNU-16 cells xenografted in BALB/c nude mouse assessed as reduction in FGFR phosphorylation in tumor at 20 mg/kg, po measured at 4 hrs; format: functional, organism-based
Procedure, shortened: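 Female BALB/c nude mice, 5 weeks old (20–22 g), s.c. right-flank SNU-16 implants, randomized by body weight into groups (n = 5) once tumours reached 50–100 mm3. Dosing 20 mg/kg/day intragastric in 0.5% CMC-Na for 15 d; vehicle controls. Tumour width and length measured every 2 days; tumours harvested 4 h after last dose and lysates immunoblotted for pFGFR, FGFR2, pPLCγ, pErk.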

[2] = target: T1, Protein cereblon/Fibroblast growth factor receptor 2 (Homo sapiens, UniProt P21802+Q96SW2); assay: PROTAC activity at CRBN/FGFR2 in human KATO III stomach cancer cell line assessed as FGFR2 degradation by measuring FGFR2 expression level upto 100 nM by Western blotting analysis; format: cell-based; settings: time 12.0 hrs, TDE = time-dependent effect
Procedure, shortened: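 KATO III cells treated 6 h across 0.5–10,000 nM (DMSO stock, final DMSO below 0.5%); FGFR2 immunoblotted, quantified as FGFR2/β-actin ratio normalized to DMSO-treated cells, three independent biological experiments; DC50 and Dmax derived from the curve.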

[3] = target: T1, Protein cereblon/Fibroblast growth factor receptor 2; assay: PROTAC activity at CRBN/FGFR2 in human KATO III stomach cancer cell line assessed as FGFR2 degradation by measuring FGFR2 expression level upto 100 nM measured after 3 hrs by Western blotting analysis; format: cell-based
Procedure, shortened: (§1)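 Time course in KATO III cells: FGFR2/β-actin by Western blot at successive treatment times, normalized to DMSO control.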

[4] = target: T1, Protein cereblon/Fibroblast growth factor receptor 2; assay: PROTAC activity at CRBN/FGFR2 in human KATO III stomach cancer cell line assessed as FGFR2 degradation by measuring FGFR2 expression level at 100 nM measured after 12 hrs by Western blotting analysis relative to control; format: cell-based; procedure, shortened: as §1
[5] = target: Mitogen-activated protein kinase kinase kinase 4 (Homo sapiens) (UniProt Q9Y6R4); assay: Inhibition of partial length human MAP3K4 at 1000 nM by KINOMEscan analysis relative to control
[6] = target: Fibroblast growth factor receptor 3 (Homo sapiens) (UniProt P22607); assay: Induction of FGFR3 degradation in human MCF7 cells at 100 nM measured for 6 hrs Western blot analysis; format: cell-based
Procedure, shortened: (§2)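 NCI-H1581 (FGFR1), MCF7 (FGFR3) and Huh7 (FGFR4) cells, which endogenously express the isoforms, treated with 100 nM for 6 h; isoform levels by Western blot against β-actin, three biologically independent experiments.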

[7] = target: Fibroblast growth factor receptor 4 (Homo sapiens) (UniProt P22455); assay: Induction of FGFR4 degradation in human Huh-7 cells at 100 nM measured for 6 hrs Western blot analysis; format: cell-based; procedure, shortened: as §2
[8] = target: Fibroblast growth factor receptor (Homo sapiens) (UniProt P22607+P11362+P22455+P21802); assay: Induction of FGFR degradation in human KATO III stomach cancer cell line assessed as reduction in FRS2 phosphorylation at 50 nM measured for 6 hrs; format: cell-based
Procedure, shortened: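 KATO III cells incubated 6 h with 50 nM compound, then stimulated with FGF1 for 10 min; pFGFR, pPLCγ1 (Tyr783) and pFRS2α immunoblotted.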

[9] = test system: KATO III stomach cancer cell line; assay: Antiproliferative activity against human KATO III stomach cancer cell line assessed as reduction in cell viability measured for 72 hrs by celltiter-glo reagent based assay; format: functional
Procedure, shortened: (§3)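 Cancer lines KATO III, SNU16, NCI-H716, NCI-H1975, MV-4-11 and HEK293T treated 72 h; antiproliferative IC50 given as mean ± s.d. from three independent biological experiments.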

SNU-16 [10] = assay: Antiproliferative activity against human SNU-16 cells assessed as reduction in cell viability measured for 72 hrs by celltiter-glo reagent based assay; format: functional; settings: SNU-16, 72 h; procedure, shortened: as §3
NCI-H1975 = assay: Antiproliferative activity against human NCI-H1975 cells assessed as reduction in cell viability measured for 72 hrs by celltiter-glo reagent based assay; format: functional; settings: NCI-H1975, 72 h; procedure, shortened: as §3
MV4-11 = assay: Antiproliferative activity against human MV4-11 cells assessed as reduction in cell viability measured for 72 hrs by celltiter-glo reagent based assay; format: functional; settings: MV4-11, 72 h; procedure, shortened: as §3
[11] = Antiproliferative activity against human HEK293T cells assessed as reduction in cell viability measured for 72 hrs by celltiter-glo reagent based assay; format: toxicity, HEK-293T; procedure, shortened: as §3
[12] = test system: KATO III stomach cancer cell line; assay: Induction of cell cycle arrest in human KATO III stomach cancer cell line assessed as accumulation of cells at G0/G1 phase […] by flow cytometry analysis; format: functional, cell-based
Procedure, shortened: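 KATO III cells harvested with EDTA-free trypsin, fixed in cold 70% ethanol overnight at −20 °C, stained with DNA staining solution 30 min at room temperature, analysed by flow cytometry.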

[13] = Toxicity in ICR mouse assessed as change in liver weight at 20 mg/kg, po measured for 30 days; format: organism-based; settings: in vivo, 720 h, time 30 day
Procedure, shortened: (§4)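 ICR mice (n = 6) were dosed orally at 20 mg/kg/day for 30 days, alongside vehicle-treated controls. Mortality and clinical signs were checked daily. At the end, body and organ weights were recorded. Heart, liver, spleen, lung and kidney were examined by hematoxylin and eosin staining.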

[14] = Nephrotoxicity in ICR mouse assessed as effect on creatinine level at 20 mg/kg, po measured for 30 days; format: toxicity, organism-based; settings: in vivo, 720 h, time 30 day
Procedure, shortened: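 ICR mice given 20 mg/kg/day orally for 30 days (n = 6), vehicle controls; mortality and clinical signs checked daily, then AST/ALT and creatinine, organ weights, haematology and H&E of heart, liver, spleen, lung, kidney.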

[15] = Toxicity in ICR mouse assessed as morphological changes in heart at 20 mg/kg, po measured for 30 days by hematoxyin-eosin staining based analysis; format: organism-based; settings: in vivo, 720 h, time 30 day; procedure, shortened: as §4
[16] = Toxicity in ICR mouse assessed as morphological changes in lung at 20 mg/kg, po measured for 30 days by hematoxyin-eosin staining based analysis; format: organism-based; settings: in vivo, 720 h, time 30 day; procedure, shortened: as §4
[17] = Toxicity in BALB/c mouse xenografted with human SNU-16 cells assessed as tolerability at 20 mg/kg, po administered for 15 days and measured on day 2; format: organism-based; settings: in vivo, 48 h, time 2 day
Procedure, shortened: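 Female BALB/c nude mice, 5 weeks old (20–22 g), carried subcutaneous SNU-16 xenografts in the right flank. Dosing began at mean tumor volume 50–100 mm3, after randomization by body weight, n = 5. Mice received 20 mg/kg/day by gavage in 0.5% CMC-Na, QD for 15 d, with vehicle controls. Body weight was measured every 2 days.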

[18] = Tmax in mouse at 20 mg/kg, po measured at 0.25 to 24 hrs by LC-MS/MS analysis; settings: in vivo
[19] = Cmax in mouse at 3 mg/kg, iv measured at 0.083 to 24 hrs by LC-MS/MS analysis; settings: in vivo
[20] = Clearance in mice at 3 mg/kg, iv measured at 0.083 to 24 hrs by LC-MS/MS analysis; settings: mouse, in vivo
[21] = AUC (0 to infinity) in mouse at 3 mg/kg, iv measured at 0.083 to 24 hrs by LC-MS/MS analysis; settings: in vivo

T1 sequence (P21802 22-821 limits assumed): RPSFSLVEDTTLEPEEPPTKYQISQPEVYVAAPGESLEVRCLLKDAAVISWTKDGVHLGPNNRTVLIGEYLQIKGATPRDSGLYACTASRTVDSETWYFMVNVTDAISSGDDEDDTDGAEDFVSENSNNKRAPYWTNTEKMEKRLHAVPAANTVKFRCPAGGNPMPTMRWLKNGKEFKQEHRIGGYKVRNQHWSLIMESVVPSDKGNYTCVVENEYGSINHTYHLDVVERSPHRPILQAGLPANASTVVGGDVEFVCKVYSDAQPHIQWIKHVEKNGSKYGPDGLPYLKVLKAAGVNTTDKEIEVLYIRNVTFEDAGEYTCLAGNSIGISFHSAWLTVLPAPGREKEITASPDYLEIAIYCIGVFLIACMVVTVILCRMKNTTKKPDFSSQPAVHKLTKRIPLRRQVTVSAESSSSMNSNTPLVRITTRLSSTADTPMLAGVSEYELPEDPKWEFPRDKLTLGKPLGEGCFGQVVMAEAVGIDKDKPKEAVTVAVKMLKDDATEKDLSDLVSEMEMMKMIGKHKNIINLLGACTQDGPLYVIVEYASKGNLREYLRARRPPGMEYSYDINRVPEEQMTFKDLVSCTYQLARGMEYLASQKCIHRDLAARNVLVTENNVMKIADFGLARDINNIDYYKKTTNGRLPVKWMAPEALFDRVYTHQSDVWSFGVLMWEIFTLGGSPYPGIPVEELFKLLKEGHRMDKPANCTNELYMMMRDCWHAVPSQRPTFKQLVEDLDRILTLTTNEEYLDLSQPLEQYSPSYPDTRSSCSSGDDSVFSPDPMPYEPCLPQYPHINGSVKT
T1 sequence (Q96SW2 whole entry partner): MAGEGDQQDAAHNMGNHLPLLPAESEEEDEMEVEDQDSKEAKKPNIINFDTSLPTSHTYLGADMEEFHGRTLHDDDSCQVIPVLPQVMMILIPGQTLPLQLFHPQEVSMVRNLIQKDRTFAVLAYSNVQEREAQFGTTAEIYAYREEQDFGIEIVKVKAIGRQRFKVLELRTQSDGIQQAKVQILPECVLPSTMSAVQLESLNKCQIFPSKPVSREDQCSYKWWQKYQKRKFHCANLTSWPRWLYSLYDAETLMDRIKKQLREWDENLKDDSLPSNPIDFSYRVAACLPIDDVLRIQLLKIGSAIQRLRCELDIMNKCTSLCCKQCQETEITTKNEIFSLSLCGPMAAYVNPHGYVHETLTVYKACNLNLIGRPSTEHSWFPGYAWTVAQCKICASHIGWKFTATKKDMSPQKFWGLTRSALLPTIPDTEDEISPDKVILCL
Sequence of Fibroblast growth factor receptor 4 (Homo sapiens) (P22455 22-802 limits assumed): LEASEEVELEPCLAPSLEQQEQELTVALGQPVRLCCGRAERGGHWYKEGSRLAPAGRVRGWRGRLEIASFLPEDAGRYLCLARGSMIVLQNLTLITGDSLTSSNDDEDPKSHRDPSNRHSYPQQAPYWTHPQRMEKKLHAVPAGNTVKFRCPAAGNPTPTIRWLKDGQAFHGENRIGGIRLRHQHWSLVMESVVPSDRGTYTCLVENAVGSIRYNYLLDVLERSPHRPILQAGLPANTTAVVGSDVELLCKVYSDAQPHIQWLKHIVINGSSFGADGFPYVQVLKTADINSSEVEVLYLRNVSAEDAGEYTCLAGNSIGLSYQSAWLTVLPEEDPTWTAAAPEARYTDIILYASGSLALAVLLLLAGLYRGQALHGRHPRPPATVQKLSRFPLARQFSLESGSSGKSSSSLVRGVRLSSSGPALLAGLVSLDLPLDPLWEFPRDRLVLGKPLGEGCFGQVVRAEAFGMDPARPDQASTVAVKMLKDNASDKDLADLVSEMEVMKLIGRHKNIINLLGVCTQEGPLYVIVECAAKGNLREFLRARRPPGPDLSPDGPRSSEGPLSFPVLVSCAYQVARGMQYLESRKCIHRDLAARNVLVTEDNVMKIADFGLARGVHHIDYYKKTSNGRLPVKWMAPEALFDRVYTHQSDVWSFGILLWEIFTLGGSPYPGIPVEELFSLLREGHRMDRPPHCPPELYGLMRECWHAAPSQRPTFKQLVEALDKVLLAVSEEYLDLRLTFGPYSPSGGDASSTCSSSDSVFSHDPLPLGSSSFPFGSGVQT
Sequence of Fibroblast growth factor receptor 3 (Homo sapiens) (P22607 23-806 limits assumed): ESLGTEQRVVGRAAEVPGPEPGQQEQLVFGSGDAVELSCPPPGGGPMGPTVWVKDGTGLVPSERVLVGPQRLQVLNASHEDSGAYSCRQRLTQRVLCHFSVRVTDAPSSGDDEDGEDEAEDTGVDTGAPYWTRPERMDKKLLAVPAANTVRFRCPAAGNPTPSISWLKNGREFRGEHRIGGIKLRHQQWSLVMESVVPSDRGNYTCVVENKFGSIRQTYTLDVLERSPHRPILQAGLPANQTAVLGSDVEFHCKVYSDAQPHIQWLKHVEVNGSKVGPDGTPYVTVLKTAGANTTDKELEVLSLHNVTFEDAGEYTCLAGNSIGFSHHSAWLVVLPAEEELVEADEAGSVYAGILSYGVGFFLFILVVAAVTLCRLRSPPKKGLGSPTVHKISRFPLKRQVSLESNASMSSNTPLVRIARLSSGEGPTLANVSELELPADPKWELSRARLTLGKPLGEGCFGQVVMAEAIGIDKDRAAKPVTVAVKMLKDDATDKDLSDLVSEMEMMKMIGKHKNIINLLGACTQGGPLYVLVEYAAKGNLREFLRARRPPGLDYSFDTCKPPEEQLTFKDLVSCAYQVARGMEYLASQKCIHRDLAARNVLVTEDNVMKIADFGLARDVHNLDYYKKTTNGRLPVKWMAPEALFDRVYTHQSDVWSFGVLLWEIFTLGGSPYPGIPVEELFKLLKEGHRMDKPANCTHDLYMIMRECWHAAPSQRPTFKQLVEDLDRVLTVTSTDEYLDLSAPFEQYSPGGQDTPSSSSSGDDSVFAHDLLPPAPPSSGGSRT
Sequence of Mitogen-activated protein kinase kinase kinase 4 (Homo sapiens) (Q9Y6R4 whole entry): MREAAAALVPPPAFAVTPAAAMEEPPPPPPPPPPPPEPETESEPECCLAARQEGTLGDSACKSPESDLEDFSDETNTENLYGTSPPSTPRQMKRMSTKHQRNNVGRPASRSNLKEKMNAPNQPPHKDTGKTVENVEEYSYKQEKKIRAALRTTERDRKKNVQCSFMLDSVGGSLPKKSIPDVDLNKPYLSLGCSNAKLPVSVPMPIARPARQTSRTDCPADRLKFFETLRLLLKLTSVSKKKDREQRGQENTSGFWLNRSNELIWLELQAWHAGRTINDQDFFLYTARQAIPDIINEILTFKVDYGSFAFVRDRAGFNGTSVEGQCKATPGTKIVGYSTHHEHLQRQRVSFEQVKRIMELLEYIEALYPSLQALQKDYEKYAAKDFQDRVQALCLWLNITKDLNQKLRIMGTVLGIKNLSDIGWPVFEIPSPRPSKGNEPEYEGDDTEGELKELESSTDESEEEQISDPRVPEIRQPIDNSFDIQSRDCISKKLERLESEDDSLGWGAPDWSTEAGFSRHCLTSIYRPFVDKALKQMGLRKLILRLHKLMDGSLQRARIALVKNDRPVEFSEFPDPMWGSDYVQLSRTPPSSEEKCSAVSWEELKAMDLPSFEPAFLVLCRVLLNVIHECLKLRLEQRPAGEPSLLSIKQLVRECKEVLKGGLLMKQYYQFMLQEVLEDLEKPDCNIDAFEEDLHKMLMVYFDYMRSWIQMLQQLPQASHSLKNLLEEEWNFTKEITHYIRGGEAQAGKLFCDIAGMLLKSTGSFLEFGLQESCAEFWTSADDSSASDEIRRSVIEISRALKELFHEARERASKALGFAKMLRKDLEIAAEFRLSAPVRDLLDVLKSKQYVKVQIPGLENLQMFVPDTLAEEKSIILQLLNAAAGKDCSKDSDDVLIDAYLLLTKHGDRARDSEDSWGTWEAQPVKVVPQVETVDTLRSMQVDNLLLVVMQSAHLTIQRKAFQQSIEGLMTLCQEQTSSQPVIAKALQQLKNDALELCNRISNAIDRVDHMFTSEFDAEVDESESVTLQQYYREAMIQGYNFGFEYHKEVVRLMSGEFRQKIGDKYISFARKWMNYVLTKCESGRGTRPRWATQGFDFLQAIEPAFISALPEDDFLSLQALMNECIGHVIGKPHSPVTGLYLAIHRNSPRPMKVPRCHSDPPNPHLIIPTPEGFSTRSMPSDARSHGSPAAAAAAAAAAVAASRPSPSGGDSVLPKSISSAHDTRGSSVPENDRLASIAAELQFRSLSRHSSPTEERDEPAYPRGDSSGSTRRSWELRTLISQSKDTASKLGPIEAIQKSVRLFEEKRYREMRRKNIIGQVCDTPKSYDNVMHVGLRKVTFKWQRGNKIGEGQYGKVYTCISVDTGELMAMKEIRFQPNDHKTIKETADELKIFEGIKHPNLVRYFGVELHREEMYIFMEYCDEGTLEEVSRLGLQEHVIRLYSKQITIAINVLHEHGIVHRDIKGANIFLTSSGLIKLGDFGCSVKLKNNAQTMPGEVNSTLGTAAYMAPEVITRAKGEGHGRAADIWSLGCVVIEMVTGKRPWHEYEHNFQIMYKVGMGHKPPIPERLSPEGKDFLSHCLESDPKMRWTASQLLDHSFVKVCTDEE

Activity [2]: Tde | Activity [3]: Active | Activity [4]: 90% | inhibition [5]: 45% | Activity [6]: inactive | Activity [7]: inactive | Activity [8]: Active | IC50 [9]: 29.1 nM | IC50 (SNU-16 [10]): 3.7 nM | IC50 (NCI-H1975): > 10000 nM | IC50 (MV4-11): > 10000 nM | Tmax [18]: 2.67 h | Cmax [19]: 655 ng/mL | clearance [20]: 121 mL/min/kg | AUC(0-inf) [21]: 422 ng·h/mL
SMILES: COc1cc(OC)c(Cl)c(NC(=O)N(C)c2cc(Nc3ccc(N4CCN(C(=O)C5CCN(c6ccc7c(c6)C(=O)N(C6CCC(=O)NC6=O)C7=O)CC5)CC4)cc3)ncn2)c1Cl (stereo not drawn)
Activity (SNU-16 [1]): Active | IC50 at 72 h [11]: > 10000 nM | Activity [12]: Active | Activity [13]: Non-Toxic | Activity [14]: Non-Toxic | Activity [15]: Non-Toxic | Activity [16]: Non-Toxic | Activity [17]: Non-Toxic
